Columns and labels:
[1] = Inhibitory concentration to reduce cell number to 50% of Murine P388 leukemia cell culture; type: functional, Mus musculus
Outline: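 Murine P388 leukemia cells seeded at 4.5 × 10³ per well and grown 3 days with drug. Growth was read by [³H]TdR uptake. IC50 is the drug concentration that reduces cell number to 50% of control cultures. Independent assays were run in duplicate, with a coefficient of variation of 12%.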

[2] = Inhibitory concentration against Murine Lewis lung carcinoma (LLC) cell proliferation; type: functional, cell-based; settings: Mus musculus
Outline: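 Lewis lung carcinoma (LLTC) cells plated at 10³ per well and exposed to drug for 4 days. Growth was measured by sulforhodamine assay. IC50 is the concentration giving 50% of control cell number. Independent assays were run in duplicate, with a coefficient of variation of 12%.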

[3] = Ratio of inhibitory concentration of Human Jurkat leukemia A (JLA) and Human Jurkat leukemia C (JLC); type: functional
Outline: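 Human Jurkat leukemia cells (JLC) and their amsacrine-resistant derivative (JLA) were seeded at 3.75 × 10³ cells/well and grown 4 days with drug. Growth was read by sulforhodamine assay. IC50 is the drug level cutting cell number to 50% of control cultures; the ratio is IC50(JLA)/IC50(JLC). Independent assays were run in duplicate; CVs were 9.3% (JLA) and 6.3% (JLC).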

[4] = Ratio of inhibitory concentration of Human Jurkat leukemia D (JLD) and Human Jurkat leukemia C (JLC); type: functional
Outline: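 Parental Jurkat (JL_C) and its amsacrine-resistant (JL_A) and doxorubicin-resistant (JL_D) derivatives, each seeded at 3.75 × 10³ per well for 4 days of drug exposure. Sulforhodamine assay gave IC50 (50% of control cell number). The ratio is resistant-line IC50 over JL_C IC50. Duplicate assays; coefficients of variation 9.3% (JL_A) and 5.7% (JL_D).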

[5] = Inhibitory concentration against Human Jurkat leukemia (JLC) cell proliferation; type: functional
Outline: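 Human Jurkat leukemia (JL_C) cells at 3.75 × 10³ per well, cultured 4 days with drug. Sulforhodamine read-out. IC50 is the concentration reducing cell number to 50% of untreated controls. Duplicate independent assays, coefficient of variation 6.3%.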

**Q.** What does the source list for CN(C)CCNC(=O)c1cccc2[nH]c3c4ccccc4nc-3nc12?
**A.** IC50 [1]: 670 nM; IC50 [2]: 990 nM; IC50 ratio [3]: 0.9; IC50 ratio [4]: 1; IC50 [5]: 1400 nM

**Q.** Which IC50 [1] does the source give for CN(C)CCNC(=O)c1cccc2cc3c(nc12)-c1ccccc1C3=O here?
**A.** The IC50 was 130 nM.

**Q.** What about the IC50 [2] of the same molecule?
**A.** The IC50 was 91 nM.

**Q.** And the IC50 ratio [3]?
**A.** The IC50 ratio was 1.2.

**Q.** What about the IC50 ratio [4] of the same molecule?
**A.** The IC50 ratio was 0.9.

**Q.** What about the IC50 [5] of the same molecule?
**A.** Its IC50 is 180 nM.

**Q.** For CN(C)CCNC(=O)c1cccc2nc3c(nc12)-c1ccccc1C3, which IC50 [1] is on record?
**A.** Its IC50 is 360 nM.

**Q.** And the IC50 [2]?
**A.** Its IC50 is 390 nM.

**Q.** And the IC50 ratio [3]?
**A.** Its IC50 ratio is 1.

**Q.** And the IC50 ratio [4]?
**A.** The IC50 ratio was 1.

**Q.** And the IC50 [5]?
**A.** Its IC50 is 550 nM.

**Q.** What does the source list for CN(C)CCNC(=O)c1cc(Cl)cc2nc3oc4ccccc4c3nc12?
**A.** IC50 [1]: 5800 nM; IC50 [2]: > 2000 nM; IC50 [5]: > 2000 nM

**Q.** With CN(C)CCNC(=O)c1cccc2nc3sc4ccccc4c3nc12 as the molecule, how does the IC50 [1] read?
**A.** The IC50 was 100 nM.

**Q.** What about the IC50 [2] of the same molecule?
**A.** The IC50 was 110 nM.

**Q.** And the IC50 ratio [3]?
**A.** The IC50 ratio was 1.9.

**Q.** What about the IC50 ratio [4] of the same molecule?
**A.** The IC50 ratio was 2.7.

**Q.** And the IC50 [5]?
**A.** Its IC50 is 150 nM.

**Q.** With CN(C)CCNC(=O)c1cccc2cc3oc4ccccc4c3nc12 as the molecule, how does the IC50 [1] read?
**A.** The IC50 was 170 nM.

**Q.** And the IC50 [2]?
**A.** The IC50 was 210 nM.

**Q.** What about the IC50 ratio [3] of the same molecule?
**A.** The IC50 ratio was 1.2.

**Q.** And the IC50 ratio [4]?
**A.** Its IC50 ratio is 1.2.

**Q.** And the IC50 [5]?
**A.** The IC50 was 430 nM.

**Q.** What does the source list for COc1cc(NS(C)(=O)=O)ccc1Nc1c2ccccc2nc2ccccc12 [AMSACRINE]?
**A.** IC50 [1]: 20 nM; IC50 [2]: 12 nM; IC50 ratio [3]: 85; IC50 ratio [4]: 74; IC50 [5]: 37 nM

**Q.** With CN(C)CCNC(=O)c1cc(Cl)cc2nc3c(nc12)oc1ccccc13 as the molecule, how does the IC50 [1] read?
**A.** Its IC50 is 6800 nM.

**Q.** What about the IC50 [2] of the same molecule?
**A.** The IC50 was 1400 nM.

**Q.** What about the IC50 ratio [3] of the same molecule?
**A.** The IC50 ratio was 1.2.

**Q.** What about the IC50 ratio [4] of the same molecule?
**A.** Its IC50 ratio is > 1.3.

**Q.** And the IC50 [5]?
**A.** The IC50 was 1500 nM.

**Q.** Which IC50 [1] does the source give for CN(C)CCNC(=O)c1cccc2nc3c(nc12)-c1ccccc1C3=O here?
**A.** Its IC50 is 700 nM.

**Q.** What about the IC50 [2] of the same molecule?
**A.** Its IC50 is 880 nM.

**Q.** And the IC50 ratio [3]?
**A.** The IC50 ratio was 1.

**Q.** And the IC50 ratio [4]?
**A.** Its IC50 ratio is 1.1.

**Q.** And the IC50 [5]?
**A.** Its IC50 is 1100 nM.

**Q.** Which results are given for CN(C)CCNC(=O)c1cccc2nc3c(nc12)oc1ccccc13?
**A.** IC50 [1]: 2200 nM; IC50 [2]: 1700 nM; IC50 ratio [3]: 1; IC50 ratio [4]: 1; IC50 [5]: 2600 nM

**Q.** Which results are given for CN(C)CCNC(=O)c1cccc2cc3ccccc3nc12?
**A.** IC50 [1]: 98 nM; IC50 [5]: 580 nM

**Q.** Which results are given for CC[C@@]1(O)C(=O)OCc2c1cc1n(c2=O)Cc2cc3ccccc3nc2-1 [CAMPTOTHECIN]?
**A.** IC50 [2]: 33 nM; IC50 ratio [3]: 2; IC50 ratio [4]: 1.4; IC50 [5]: 5.6 nM

**Q.** Which IC50 [1] does the source give for CN(C)CCNC(=O)c1cccc2cc3c(nc12)C(=O)c1ccccc1-3 here?
**A.** The IC50 was 85 nM.

**Q.** And the IC50 [2]?
**A.** Its IC50 is 150 nM.

**Q.** And the IC50 ratio [3]?
**A.** Its IC50 ratio is 0.9.

**Q.** And the IC50 ratio [4]?
**A.** The IC50 ratio was 0.9.

**Q.** And the IC50 [5]?
**A.** The IC50 was 370 nM.

**Q.** Which IC50 [1] does the source give for CN(C)CCNC(=O)c1cccc2c(C(=O)NCCN(C)C)c3sc4ccccc4c3nc12 here?
**A.** Its IC50 is 25 nM.

**Q.** What about the IC50 [2] of the same molecule?
**A.** Its IC50 is 30 nM.

**Q.** And the IC50 ratio [3]?
**A.** The IC50 ratio was 0.5.

**Q.** And the IC50 ratio [4]?
**A.** The IC50 ratio was 0.9.

**Q.** And the IC50 [5]?
**A.** The IC50 was 34 nM.

**Q.** Which IC50 [1] does the source give for COc1cccc2c1C(=O)c1c(O)c3c(c(O)c1C2=O)C[C@@](O)(C(=O)CO)C[C@@H]3O[C@H]1C[C@H](N)[C@H](O)[C@H](C)O1 [DOXORUBICIN] here?
**A.** Its IC50 is 15 nM.

**Q.** What about the IC50 [2] of the same molecule?
**A.** Its IC50 is 22 nM.

**Q.** And the IC50 ratio [3]?
**A.** The IC50 ratio was 4.4.

**Q.** And the IC50 ratio [4]?
**A.** The IC50 ratio was 90.

**Q.** What about the IC50 [5] of the same molecule?
**A.** Its IC50 is 9.6 nM.

**Q.** For CN(C)CCNC(=O)c1cccc2cc3c(nc12)-c1ccccc1C3, which IC50 [1] is on record?
**A.** Its IC50 is 88 nM.

**Q.** And the IC50 [2]?
**A.** The IC50 was 190 nM.

**Q.** What about the IC50 ratio [3] of the same molecule?
**A.** The IC50 ratio was 1.8.

**Q.** And the IC50 ratio [4]?
**A.** Its IC50 ratio is 1.9.

**Q.** And the IC50 [5]?
**A.** Its IC50 is 320 nM.

**Q.** Which IC50 [1] does the source give for CN(C)CCNC(=O)c1cccc2cc3[nH]c4ccccc4c3nc12 here?
**A.** Its IC50 is 370 nM.

**Q.** And the IC50 [2]?
**A.** The IC50 was 290 nM.

**Q.** What about the IC50 ratio [3] of the same molecule?
**A.** The IC50 ratio was 1.

**Q.** And the IC50 ratio [4]?
**A.** Its IC50 ratio is 1.1.

**Q.** And the IC50 [5]?
**A.** The IC50 was 450 nM.

**Q.** Which results are given for CN(C)CCNC(=O)c1cc(Cl)cc2[nH]c3c4ccccc4nc-3nc12?
**A.** IC50 [1]: 15000 nM; IC50 [2]: 360 nM; IC50 ratio [3]: 1.2; IC50 ratio [4]: 1.3; IC50 [5]: 300 nM

**Q.** What does the source list for CN(C)CCNC(=O)c1cc(Cl)cc2[nH]c3nc4ccccc4c-3nc12?
**A.** IC50 [1]: 1600 nM; IC50 [2]: 700 nM; IC50 ratio [3]: 0.8; IC50 ratio [4]: 0.9; IC50 [5]: 980 nM

**Q.** Which results are given for COc1cc([C@@H]2c3cc4c(cc3[C@@H](O[C@@H]3O[C@@H]5CO[C@@H](C)O[C@H]5[C@H](O)[C@H]3O)[C@H]3COC(=O)[C@H]23)OCO4)cc(OC)c1O [ETOPOSIDE]?
**A.** IC50 [1]: 25 nM; IC50 [2]: 180 nM; IC50 ratio [3]: 13; IC50 ratio [4]: 90; IC50 [5]: 160 nM

**Q.** Which results are given for CN(C)CCNC(=O)c1cccc2cc3sc4ccccc4c3nc12?
**A.** IC50 [1]: 46 nM; IC50 [2]: 66 nM; IC50 ratio [3]: 1.5; IC50 ratio [4]: 1.6; IC50 [5]: 170 nM

**Q.** Which IC50 [1] does the source give for CN(C)CCNC(=O)c1cccc2cc3c(nc12)-c1ccccc1S3(=O)=O here?
**A.** The IC50 was 1800 nM.

**Q.** What about the IC50 [2] of the same molecule?
**A.** Its IC50 is 430 nM.

**Q.** And the IC50 ratio [3]?
**A.** The IC50 ratio was 3.2.

**Q.** And the IC50 ratio [4]?
**A.** Its IC50 ratio is 4.2.

**Q.** And the IC50 [5]?
**A.** The IC50 was 860 nM.

— ChEMBL document CHEMBL1130077, “Synthesis and antitumor properties of N-[2-(dimethylamino)ethyl]carboxamide derivatives of fused tetracyclic quinolines and quinoxalines: a new class of putative topoisomerase inhibitors” (J Med Chem, 1997)
